Records with an inconclusive call do not appear.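 How the source made its calls, unless noted: active means cell viability at or below a set limit in both duplicate runs, the limit being the all-compound median minus 4 SD (cut at about 23% in these data, passing the limit was not always enough); inconclusive means no clear call, values can overlap the other calls; inactive means the rest.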
What was measured:
[1] = S. cerevisiae growth inhibition in permissive medium (OD615), pilot counter-assay for S. cerevisiae lifespan shortening project, permissive growth control (AID 705;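 active means growth inhibition above 25% in both replicates, a cutoff set 3 SD above the mean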); settings: OD615, 24 h, at 10 µM, stronger effect = higher value
Method in brief: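 Test system: Saccharomyces cerevisiae strain carrying genetically modified DeaD replicative-lifespan system; buffer or medium: SC raffinose/galactose permissive medium; dosing: one dose 10 µM, DMSO 0.25% final; times: 24 h exposure, 30 °C; measured by: OD at 615 nm; read-out basis: growth inhibition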

[2] = S. cerevisiae growth inhibition in restrictive medium, OD615, pilot screen, restrictive growth control, yeast lifespan reduction project (AID 706;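 active means growth inhibition above a set limit, 3 SD over mean compound inhibition, in both replicates, cut at about 43% in these data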;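 further: modified DeaD lifespan yeast strain shifted to restrictive glucose medium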); settings: OD615, 48 h, at 10 µM, stronger effect = higher value
Method in brief: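 material = engineered S. cerevisiae DeaD strain | buffer or medium = glucose-based CSMM-D restrictive medium | dosing = one concentration, 10 µM final, 0.25% DMSO | schedule = 4 h pre-growth plus 48 h compound exposure, 30 °C | detection = OD615 absorbance reading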

[3] = doxorubicin toxicity protection in MRP-1 cells – H69AR cells, CellTiter-Glo, duplicate, MRP-1 activator project, pilot screen (AID 807;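 active means viability increase at or above a cutoff of the median across tested compounds plus 3 SD, cut at about 8.5% in these data, passing the limit was not always enough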;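 further: compound pretreatment 18-22 h then 72 h combined with doxorubicin; 0% = doxorubicin alone and 100% = vehicle without doxorubicin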); settings: H69AR viability with doxorubicin, CellTiter-Glo luminescence; at 10 µM; stronger effect = higher value
[4] = viability of HCT116 without oncogenic beta-catenin – human colon tumor cells, pilot screen (AID 823); settings: HCT116 beta-catenin knockout viability, CellTiter-Glo, 60 h; at 10 µM; stronger effect = lower value;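 further: 0% = wells killed by 20 µM Hyamine and 100% = untreated DMSO cell wells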
[5] = viability of PTEN-null HCT116 cells – cell-based, HCT116 clonal line, CellTiter-Glo, pilot screen (AID 824;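 active means viability at or below 27.92% in each of two runs, the all-compound median minus 4 SD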;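 further: 0% = 20 µM Hyamine control and 100% = vehicle cell control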); settings: HCT116 PTEN-deleted viability, 60 h, at 10 µM, stronger effect = lower value
[6] = RAM pathway blockade in budding yeast – dse1pr::URA3 reporter, 5-FOA selection, pilot screen (AID 869;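 active means inhibition over a set limit, the all-compound mean plus 3 SD, in both replicate runs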;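 further: 0% = DMSO wells with no growth and 100% = 10 µM 1-NA-PP1 with full growth; RAM network block rescues cells from 5-FOA so hits raise OD615 growth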); settings: S. cerevisiae dse1pr::URA3 5-FOA growth, OD615, 2 d; at 10 µM; stronger effect = higher value; strain carries analog-sensitive mutant Cbk1 kinase
[7] = RAM signaling pathway blockade in yeast – S. cerevisiae, Pdr1DBD-CYC8 efflux-inhibited sensitized strain, primary screen (AID 1298;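 active means RAM network inhibition above 8.4% in each of two replicates, 3 SD over the compound average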;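 further: 0% = DMSO untreated cells without growth and 100% = 10 µM 1-NA-PP1 full growth; higher means more yeast growth rescued from 5-FOA killing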); settings: S. cerevisiae cbk1-as DSE1-URA3 strain, 5-FOA growth OD615, 2 d; at 50 µM; stronger effect = higher value

O=C(O)CN(Cc1ccco1)S(=O)(=O)c1ccccc1
inactive: growth inhibition [1] -15.2% | growth inhibition [2] -13% | viability increase [3] -1.97% | viability [4] 95.7% | viability [5] 98.3% | inhibition [6] 2.67% | RAM network inhibition [7] 2.35%

CC(=O)c1c(C)[nH]c(C(=O)N2CCN(c3ncccn3)CC2)c1C
inactive: growth inhibition [1] -2.15% | growth inhibition [2] -5.67% | viability increase [3] -1.39% | viability [4] 86.8% | viability [5] 96.6% | inhibition [6] 1.43% | RAM network inhibition [7] -0.51%

CCOc1cc(C(=O)NCCN2CCOCC2)cc(OCC)c1OCC
inactive: growth inhibition [1] -5.59% | growth inhibition [2] -3.11% | viability increase [3] -3.76% | viability [4] 91.3% | viability [5] 96.4% | inhibition [6] -0.045% | RAM network inhibition [7] 2.61%

CCn1cc(C(=O)NCC(=O)OC)c2cc(OC)c(OC)cc2c1=O
inactive: growth inhibition [1] -6.43% | growth inhibition [2] -18.9% | viability increase [3] 0.9% | viability [4] 105% | viability [5] 104% | inhibition [6] 0.59% | RAM network inhibition [7] 2.3%

O=C(OCn1nnc2ccccc2c1=O)c1cccs1
inactive: growth inhibition [1] -7.72% | growth inhibition [2] 2.16% | viability increase [3] -0.21% | viability [4] 103% | viability [5] 95.9% | inhibition [6] 0.24% | RAM network inhibition [7] 3.6%

NC(=O)c1ccsc1NC(=O)c1ccco1
inactive: growth inhibition [1] 7.15% | growth inhibition [2] 20.1% | viability increase [3] -1.54% | viability [4] 102% | viability [5] 99% | inhibition [6] 1.1% | RAM network inhibition [7] 1.1%

COc1ccc(Cl)cc1NC(=O)c1cnc2sccn2c1=O
inactive: growth inhibition [1] -6.94% | growth inhibition [2] 9.97% | viability increase [3] -5.14% | viability [4] 82.9% | viability [5] 82.6% | inhibition [6] 4.45% | RAM network inhibition [7] 6.59%

Cn1c(=O)[nH]c(=O)c2c1nc(N1CCCCCC1)n2CCSc1nc2ccccc2o1
inactive: growth inhibition [1] -8.05% | growth inhibition [2] -7.14% | viability increase [3] -3.78% | viability [4] 95.4% | viability [5] 91.3% | inhibition [6] 1.73% | RAM network inhibition [7] 3.18%

O=C(c1cc(-c2ccc(O)cc2)on1)N1CCCc2ccccc21
inactive: growth inhibition [1] -15.5% | growth inhibition [2] 12.2% | viability increase [3] -5.72% | viability [4] 92.6% | viability [5] 88.3% | inhibition [6] 0.66% | RAM network inhibition [7] 1.51%

O=c1cc(-c2ccccc2Cl)c2c([nH]1)CCC2
inactive: growth inhibition [1] -9.7% | growth inhibition [2] 0.91% | viability increase [3] -2.8% | viability [4] 94.5% | viability [5] 87.2% | inhibition [6] 1.71% | RAM network inhibition [7] 0.26%

O=C(O)c1ccccc1C(=O)c1cccs1
inactive: growth inhibition [1] -14.9% | growth inhibition [2] -17.1% | viability increase [3] -0.3% | viability [4] 101% | viability [5] 92.5% | inhibition [6] 0.54% | RAM network inhibition [7] 1.05%

Cc1cc(C)cc(NC(=O)CSc2nc3c(c(=O)n2C)SC(C)C3)c1 (stereo not drawn)
inactive: growth inhibition [1] -2.6% | growth inhibition [2] 2.95% | viability increase [3] -2.79% | viability [4] 89.3% | viability [5] 92% | inhibition [6] 2.04% | RAM network inhibition [7] 6.37%

CCOc1ccc(OCC)c(NC(=O)C2CCCN2S(=O)(=O)c2cccc3cccnc23)c1 (stereo not drawn)
inactive: growth inhibition [1] -0.54% | growth inhibition [2] 8.82% | viability increase [3] -3.84% | viability [4] 69.8% | viability [5] 65.7% | inhibition [6] -0.48% | RAM network inhibition [7] 5.36%

c1ccc(Oc2nc(Oc3ccccc3)nc(N3CCOCC3)n2)cc1
inactive: growth inhibition [1] -3.76% | growth inhibition [2] -9.93% | viability increase [3] -2.99% | viability [4] 83.7% | viability [5] 74.1% | inhibition [6] 0.355% | RAM network inhibition [7] 8.11%

CC(C)(Oc1ccc(Cl)cc1)C(=O)NCc1ccco1
inactive: growth inhibition [1] -1.12% | growth inhibition [2] -0.2% | viability increase [3] -4.22% | viability [4] 87.2% | viability [5] 80% | inhibition [6] 1.18% | RAM network inhibition [7] 5.92%

CCOC(=O)c1[nH]c(=O)[nH]c1CSc1nc(C)cc(C)n1
inactive: growth inhibition [1] -4.23% | growth inhibition [2] 7.25% | viability increase [3] -3.65% | viability [4] 102% | viability [5] 96.9% | inhibition [6] 0.985% | RAM network inhibition [7] 5.37%

COc1cccc(C(=O)N2CCSC2=S)c1
inactive: growth inhibition [1] -10.4% | growth inhibition [2] 3.34% | viability increase [3] -0.12% | viability [4] 97% | viability [5] 97.5% | inhibition [6] 0% | RAM network inhibition [7] -1.3%

O=C(C1CCN(S(=O)(=O)c2ccc(F)cc2)CC1)N1CC=C(c2ccccc2)CC1
inactive: growth inhibition [1] -0.895% | growth inhibition [2] -21% | viability increase [3] -2.73% | viability [4] 91% | viability [5] 89.7% | inhibition [6] 1.03% | RAM network inhibition [7] 1.27%

Cn1c(=O)c2c(nc(CN3CCN(C(=O)c4ccco4)CC3)n2Cc2ccccc2F)n(C)c1=O
inactive: growth inhibition [1] -1.06% | growth inhibition [2] -6.51% | viability increase [3] -4.26% | viability [4] 101% | viability [5] 89.8% | inhibition [6] 2.1% | RAM network inhibition [7] 3.22%

CN1CCN(C(=O)C2CCC(CNS(=O)(=O)c3cccc4cccnc34)CC2)CC1 (stereo not drawn)
inactive: growth inhibition [1] 4.4% | growth inhibition [2] 2.39% | viability increase [3] -0.86% | viability [4] 99% | viability [5] 100% | inhibition [6] 1.58% | RAM network inhibition [7] 0.46%

C=CCn1c(=N)n(CC(O)COc2ccc(OC)cc2)c2ccccc21 (stereo not drawn)
inactive: growth inhibition [1] -10.9% | growth inhibition [2] 1.67% | viability increase [3] -4.96% | viability [4] 64.8% | viability [5] 69% | inhibition [6] -0.445% | RAM network inhibition [7] -0.51%

COc1ccc(C2NC(=O)NC(C)=C2C(=O)Nc2cccc(C)c2C)cc1 (stereo not drawn)
inactive: growth inhibition [1] -6.41% | growth inhibition [2] 1.47% | viability increase [3] -1.09% | viability [4] 101% | viability [5] 103% | inhibition [6] 0.77% | RAM network inhibition [7] 1.64%

CS(=O)(=O)N1CCN(Cc2ccccc2C(F)(F)F)CC1
inactive: growth inhibition [1] -19.1% | growth inhibition [2] -5.12% | viability increase [3] 0.93% | viability [4] 91.1% | viability [5] 94% | inhibition [6] -0.185% | RAM network inhibition [7] 6.47%

Cn1c(=O)c2c(nc(Sc3ncccn3)n2Cc2ccc(Cl)cc2)n(C)c1=O
inactive: growth inhibition [1] -0.82% | growth inhibition [2] 1.5% | viability increase [3] -2.38% | viability [4] 82.4% | viability [5] 71.1% | inhibition [6] 1.8% | RAM network inhibition [7] 0.26%

From PubChem BioAssay
